Columns and labels:
Format in all cases: functional, cell-based
HL-60 = experiment: Cytotoxicity against human HL60 cells after 48 hrs by MTT assay
Outline: (§1)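 Cells grown in RPMI-1640 or DMEM with 10% FBS at 37 °C under 5% CO2. Adherent lines (A-549, MCF-7, SMMC-7721, SW480) were left to attach for 12 h before dosing; suspension HL-60 was seeded just before dosing at 1 × 10^5 cells/mL. Compounds were given in DMSO at 0.0625, 0.32, 1.6, 8 and 40 µmol, in triplicate, for 48 h. Read-out by MTT; cisplatin and vinorelbine were positive controls.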

SMMC-7721 = experiment: Cytotoxicity against human SMMC7721 cells after 48 hrs by MTT assay; outline: as §1
A549 = experiment: Cytotoxicity against human A549 cells after 48 hrs by MTT assay; outline: as §1
MCF7 = experiment: Cytotoxicity against human MCF7 cells after 48 hrs by MTT assay; outline: as §1
SW480 = experiment: Cytotoxicity against human SW480 cells after 48 hrs by MTT assay; outline: as §1

Compound	IC50 (HL-60) [µmol]	IC50 (SMMC-7721) [µmol]	IC50 (A549) [µmol]	IC50 (MCF7) [µmol]	IC50 (SW480) [µmol]
CC[C@]12C=CCN3CCc4c(n(c5ccccc45)[C@@H](c4ccc5c(c4)[C@@]46CCN7CC=C[C@@]8(C[C@@H](C(=O)OC)[C@]4(N5)[C@@H]8C)[C@H]76)C1)[C@@H]32	1.1	3.2	4.8	2.9	1.4
CC[C@]12C=CCN3CCc4c(n(c5ccccc45)[C@@H](OC)C1)[C@@H]32	15.9	22.1	> 40	29.3	32.2
CC[C@]12C=CCN3CC[C@]4(C(=C(C(=O)OC)C1)Nc1cc(OC)ccc14)[C@@H]32	0.2	13.1	12.8	2.1	12.7
CC[C@]12C=CCN3CC[C@]4(C(=C(C(=O)OC)C1)Nc1cc5c(cc14)[C@@H]1[C@H](O5)[C@@H](O)[C@@]4(CC)CC(C(=O)OC)=C5Nc6ccccc6[C@@]56CCN1[C@@H]46)[C@@H]32 [MELODININE K]	0.1	3	5	2.7	5.7
COC(=O)[C@@H]1C[C@@]23C=CCN4CC[C@@]5(c6ccccc6N[C@]15[C@@H]2C)[C@@H]43 [VINDOLININE]	6.8	20.7	26.3	21.9	15.2
CCC1=C[C@@H]2CN(C1)Cc1c([nH]c3ccccc13)[C@@](C(=O)OC)(c1cc3c(cc1OC)N(C)[C@H]1[C@@](O)(C(=O)OC)[C@H](OC(C)=O)[C@]4(CC)C=CCN5CC[C@]31[C@@H]54)C2 [VINORELBINE]	< 0.06	4.7	26.1	17.2	> 40
